# Results published in ChEMBL document CHEMBL5705905, “Pharmacological targeting of kinases MST1 and MST2 augments tissue repair and regeneration” (Sci Transl Med, 2016).
# The source made the active and inactive calls. The rule behind the calls is not given here.
# Key:
# [1] = target: T1, Serine/threonine-protein kinase 3 (Homo sapiens, UniProt Q13188); test: Inhibition of recombinant His-tagged full-length MST2 (unknown origin) expressing in Escherichia coli assessed as GST-tagged MOB1a phosphorylation level incubated for 30 mins by immunoblot analysis
# T1 sequence (Q13188 whole entry): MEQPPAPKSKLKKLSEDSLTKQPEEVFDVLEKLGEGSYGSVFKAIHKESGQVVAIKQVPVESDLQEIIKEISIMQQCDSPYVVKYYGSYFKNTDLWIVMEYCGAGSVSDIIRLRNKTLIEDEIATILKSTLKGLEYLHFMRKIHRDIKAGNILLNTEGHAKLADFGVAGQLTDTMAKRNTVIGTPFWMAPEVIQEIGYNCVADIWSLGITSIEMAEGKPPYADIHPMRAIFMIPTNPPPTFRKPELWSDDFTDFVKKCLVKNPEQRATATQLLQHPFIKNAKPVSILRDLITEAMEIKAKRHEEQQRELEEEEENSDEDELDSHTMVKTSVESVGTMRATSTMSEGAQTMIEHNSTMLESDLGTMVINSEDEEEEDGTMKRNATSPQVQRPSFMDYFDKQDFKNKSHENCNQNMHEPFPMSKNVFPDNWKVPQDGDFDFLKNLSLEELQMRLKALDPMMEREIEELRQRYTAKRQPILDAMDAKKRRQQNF
# [2] = system: RAW264.7; test: Inhibition of MST1/2 (unknown origin) in mouse RAW264.7 cells assessed as H2O2 stimulated MOB1 phosphorylation level at 1 to 3 uM by immunoblot analysis; type: cell-based; conditions: dose 1-3 µM
# [3] = system: Mus musculus; test: In vivo inhibition of MST1/2 in wild-type Mst1fl/fl Mst2fl/fl mouse assessed as high in CTGF mRNA level at 1 mg/kg, ip administrated daily for 7 days by RT-PCR analysis; type: functional, organism-based; conditions: Liver, time 7.0 day
# [4] = target: Serine/threonine-protein kinase 3 (Homo sapiens, UniProt Q13188, D109A/Y101F)
# [5] = target: Serine/threonine-protein kinase TAO3 (Homo sapiens, UniProt Q9H2K8); test: Binding affinity to TAOK3 (unknown origin) assessed as dissociation constant
# [6] = target: Casein kinase I isoform alpha (Homo sapiens) (UniProt P48729); test: Inhibition of CSNK1A1 (unknown origin) assessed as remaining activity at 1 uM by Kinome scan method relative to control
# Casein kinase I isoform alpha (Homo sapiens), sequence (P48729 2-337 limits assumed): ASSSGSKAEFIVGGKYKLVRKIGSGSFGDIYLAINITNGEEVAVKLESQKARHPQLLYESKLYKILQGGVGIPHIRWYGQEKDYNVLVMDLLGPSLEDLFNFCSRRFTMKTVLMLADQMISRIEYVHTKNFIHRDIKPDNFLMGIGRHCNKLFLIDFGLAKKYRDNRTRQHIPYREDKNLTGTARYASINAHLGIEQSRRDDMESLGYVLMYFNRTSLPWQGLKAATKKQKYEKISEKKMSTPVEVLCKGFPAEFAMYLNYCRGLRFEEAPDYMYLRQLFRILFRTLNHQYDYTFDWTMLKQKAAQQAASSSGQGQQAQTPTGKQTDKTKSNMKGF
# How it was run: (§1)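 Active-site-dependent competition-binding profiling (KINOMEscan) at 1 μM against a 468-kinase panel; compound supplied from a 10 mM DMSO stock. Read-out is ctrl% = (test signal − positive control signal)/(negative control signal − positive control signal) × 100. DMSO is the negative control (100%) and a control compound the positive control (0%). Lower ctrl% means tighter binding.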
# [7] = target: Cyclin-dependent kinase 7 (Homo sapiens) (UniProt P50613); test: Inhibition of CDK7 (unknown origin) assessed as remaining activity at 1 uM by Kinome scan method relative to control; how it was run: as §1
# Cyclin-dependent kinase 7 (Homo sapiens), sequence (P50613 whole entry): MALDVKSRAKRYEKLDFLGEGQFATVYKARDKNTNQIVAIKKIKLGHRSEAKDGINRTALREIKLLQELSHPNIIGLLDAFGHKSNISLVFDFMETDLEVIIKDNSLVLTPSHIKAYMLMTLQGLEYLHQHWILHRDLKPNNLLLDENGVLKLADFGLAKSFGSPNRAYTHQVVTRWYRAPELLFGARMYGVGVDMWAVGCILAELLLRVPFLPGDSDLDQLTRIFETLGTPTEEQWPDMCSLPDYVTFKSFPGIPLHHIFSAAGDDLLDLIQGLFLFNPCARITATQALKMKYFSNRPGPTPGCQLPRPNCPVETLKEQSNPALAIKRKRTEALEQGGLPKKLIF
# [8] = system: HepG2; test: Induction of apoptosis in human HepG2 cells assessed as necrosis cells at 3 uM by annexinV staining (Rvb =0.04 %); type: functional
# [9] = target: Tyrosine-protein kinase FRK (Homo sapiens) (UniProt P42685); test: Inhibition of FRK (unknown origin) assessed as remaining activity at 1 uM by Kinome scan method relative to control
# Tyrosine-protein kinase FRK (Homo sapiens), sequence (P42685 whole entry): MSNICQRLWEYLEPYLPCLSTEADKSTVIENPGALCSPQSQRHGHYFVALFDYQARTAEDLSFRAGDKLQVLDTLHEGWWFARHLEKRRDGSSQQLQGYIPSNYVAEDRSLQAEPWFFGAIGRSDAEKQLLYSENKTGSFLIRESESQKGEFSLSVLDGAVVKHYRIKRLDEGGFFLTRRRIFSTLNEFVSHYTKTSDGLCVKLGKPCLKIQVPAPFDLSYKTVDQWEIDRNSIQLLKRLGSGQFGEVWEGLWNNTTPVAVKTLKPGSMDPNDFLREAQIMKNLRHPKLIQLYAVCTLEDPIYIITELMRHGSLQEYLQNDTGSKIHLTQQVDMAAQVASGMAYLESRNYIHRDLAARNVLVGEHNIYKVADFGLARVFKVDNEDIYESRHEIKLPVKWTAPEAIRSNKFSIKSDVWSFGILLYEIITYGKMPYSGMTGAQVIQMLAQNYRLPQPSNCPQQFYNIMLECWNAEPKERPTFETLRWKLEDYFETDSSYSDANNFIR
# [10] = target: Homeodomain-interacting protein kinase 4 (Homo sapiens) (UniProt Q8NE63); test: Inhibition of HIPK4 (unknown origin) assessed as remaining activity at 1 uM by Kinome scan method relative to control
# [11] = target: Tyrosine-protein kinase HCK (Homo sapiens) (UniProt P08631); test: Inhibition of HCK (unknown origin) assessed as remaining activity at 1 uM by Kinome scan method relative to control
# Tyrosine-protein kinase HCK (Homo sapiens), sequence (P08631 2-526 limits assumed): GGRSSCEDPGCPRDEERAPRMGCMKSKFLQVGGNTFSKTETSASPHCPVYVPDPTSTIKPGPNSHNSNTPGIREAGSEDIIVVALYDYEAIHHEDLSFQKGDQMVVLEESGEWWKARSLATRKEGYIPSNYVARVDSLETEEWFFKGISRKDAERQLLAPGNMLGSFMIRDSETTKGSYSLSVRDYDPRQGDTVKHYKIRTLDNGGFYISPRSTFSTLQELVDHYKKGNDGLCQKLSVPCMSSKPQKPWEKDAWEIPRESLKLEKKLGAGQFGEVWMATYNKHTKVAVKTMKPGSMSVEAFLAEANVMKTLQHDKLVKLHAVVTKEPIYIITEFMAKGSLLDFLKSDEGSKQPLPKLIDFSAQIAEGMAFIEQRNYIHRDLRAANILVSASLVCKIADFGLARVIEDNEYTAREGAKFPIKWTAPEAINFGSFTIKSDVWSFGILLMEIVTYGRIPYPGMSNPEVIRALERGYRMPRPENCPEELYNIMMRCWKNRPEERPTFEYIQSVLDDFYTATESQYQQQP
# [12] = target: Mitogen-activated protein kinase kinase kinase 6 (Homo sapiens) (UniProt O95382); test: Inhibition of ASK2 (unknown origin) assessed as remaining activity at 1 uM by Kinome scan method relative to control
# How it was run: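 Active-site-dependent competition-binding (KINOMEscan) panel of 468 kinases, test compound at 1 μM (from a 10 mM DMSO stock). Read-out is ctrl% = (test signal − positive control signal)/(negative control signal − positive control signal) × 100. DMSO is the negative control (100%) and a control compound is the positive control (0%). Lower ctrl% means tighter binding.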
# [13] = target: Serine/threonine-protein kinase Nek5 (Homo sapiens) (UniProt Q6P3R8); test: Inhibition of NEK5 (unknown origin) assessed as remaining activity at 1 uM by Kinome scan method relative to control
# [14] = target: T1, Serine/threonine-protein kinase 3; test: Inhibition of recombinant His-tagged full-length MST2 (unknown origin) expressing in Escherichia coli assessed as MOB1a phosphorylation level incubated for 30 min in the presence of 100 uM ATP by immunoblot analysis
# [15] = target: Serine/threonine-protein kinase tousled-like 2 (Homo sapiens) (UniProt Q86UE8); test: Inhibition of TLK2 (unknown origin) assessed as remaining activity at 1 uM by Kinome scan method relative to control
# Serine/threonine-protein kinase tousled-like 2 (Homo sapiens), sequence (Q86UE8 whole entry, looked up): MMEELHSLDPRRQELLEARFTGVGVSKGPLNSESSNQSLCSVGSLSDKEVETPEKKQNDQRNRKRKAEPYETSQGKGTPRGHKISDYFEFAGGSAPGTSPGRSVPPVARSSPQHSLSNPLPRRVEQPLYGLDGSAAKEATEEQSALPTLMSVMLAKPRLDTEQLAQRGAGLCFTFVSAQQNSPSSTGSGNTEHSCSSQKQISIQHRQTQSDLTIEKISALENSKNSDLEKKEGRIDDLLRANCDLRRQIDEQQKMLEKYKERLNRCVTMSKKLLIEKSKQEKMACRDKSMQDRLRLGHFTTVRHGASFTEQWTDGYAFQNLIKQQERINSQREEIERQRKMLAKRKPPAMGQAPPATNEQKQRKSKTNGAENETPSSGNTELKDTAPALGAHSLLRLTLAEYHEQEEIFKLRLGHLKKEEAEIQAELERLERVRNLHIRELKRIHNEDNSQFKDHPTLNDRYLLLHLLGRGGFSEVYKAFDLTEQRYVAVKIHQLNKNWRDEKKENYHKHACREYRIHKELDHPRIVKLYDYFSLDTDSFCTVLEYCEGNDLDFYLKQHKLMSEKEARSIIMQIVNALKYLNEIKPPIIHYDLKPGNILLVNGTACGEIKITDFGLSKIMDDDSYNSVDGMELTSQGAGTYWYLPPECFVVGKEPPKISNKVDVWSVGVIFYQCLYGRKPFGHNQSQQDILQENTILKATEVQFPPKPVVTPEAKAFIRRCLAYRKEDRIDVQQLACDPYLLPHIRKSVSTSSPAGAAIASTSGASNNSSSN
# [16] = target: Homeodomain-interacting protein kinase 2 (Homo sapiens) (UniProt Q9H2X6); test: Inhibition of HIPK2 (unknown origin) assessed as remaining activity at 1 uM by Kinome scan method relative to control
# Homeodomain-interacting protein kinase 2 (Homo sapiens), sequence (Q9H2X6 whole entry, looked up, canonical isoform): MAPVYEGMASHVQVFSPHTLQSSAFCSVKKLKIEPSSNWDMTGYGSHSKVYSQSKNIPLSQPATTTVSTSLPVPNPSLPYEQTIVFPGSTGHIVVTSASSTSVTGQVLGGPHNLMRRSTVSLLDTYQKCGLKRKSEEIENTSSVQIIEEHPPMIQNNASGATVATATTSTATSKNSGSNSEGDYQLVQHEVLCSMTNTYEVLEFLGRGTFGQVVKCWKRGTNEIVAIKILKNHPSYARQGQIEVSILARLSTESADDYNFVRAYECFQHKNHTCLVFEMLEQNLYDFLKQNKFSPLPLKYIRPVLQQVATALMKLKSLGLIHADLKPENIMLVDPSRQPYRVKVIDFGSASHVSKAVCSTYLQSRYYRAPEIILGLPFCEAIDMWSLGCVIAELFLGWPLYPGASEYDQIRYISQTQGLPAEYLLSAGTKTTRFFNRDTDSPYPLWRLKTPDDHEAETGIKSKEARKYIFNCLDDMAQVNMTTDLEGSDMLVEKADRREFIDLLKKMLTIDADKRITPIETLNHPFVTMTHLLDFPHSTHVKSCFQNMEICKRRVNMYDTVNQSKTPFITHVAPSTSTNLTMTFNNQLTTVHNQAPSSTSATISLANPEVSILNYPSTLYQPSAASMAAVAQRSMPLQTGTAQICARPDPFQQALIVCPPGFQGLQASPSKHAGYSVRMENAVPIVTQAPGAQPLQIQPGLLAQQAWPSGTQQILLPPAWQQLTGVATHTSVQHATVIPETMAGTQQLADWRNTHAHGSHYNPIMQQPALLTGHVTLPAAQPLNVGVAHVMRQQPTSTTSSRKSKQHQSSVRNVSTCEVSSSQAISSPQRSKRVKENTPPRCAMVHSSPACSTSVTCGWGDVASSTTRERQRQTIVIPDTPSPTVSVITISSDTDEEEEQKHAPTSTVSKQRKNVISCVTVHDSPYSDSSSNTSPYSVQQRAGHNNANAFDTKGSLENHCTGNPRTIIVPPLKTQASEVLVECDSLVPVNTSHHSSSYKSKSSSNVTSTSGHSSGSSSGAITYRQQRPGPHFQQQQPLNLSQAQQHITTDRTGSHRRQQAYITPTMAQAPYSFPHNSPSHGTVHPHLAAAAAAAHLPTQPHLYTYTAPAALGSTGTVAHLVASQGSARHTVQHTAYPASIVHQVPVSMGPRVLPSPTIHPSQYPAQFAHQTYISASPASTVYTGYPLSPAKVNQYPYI
# [17] = system: Phosphatidylinositol 4,5-bisphosphate 3-kinase catalytic subunit alpha isoform (Homo sapiens), P42336 [E545K]; test: Inhibition of PIK3CA E545K mutant (unknown origin) assessed as remaining activity at 1 uM by Kinome scan method relative to control
# [18] = target: Mitogen-activated protein kinase 1 (Homo sapiens) (UniProt P28482); test: Inhibition of ERK2 (unknown origin) assessed as remaining activity at 1 uM by Kinome scan method relative to control
# [19] = target: Serine/threonine-protein kinase Nek6 (Homo sapiens) (UniProt Q9HC98); test: Inhibition of NEK6 (unknown origin) assessed as remaining activity at 1 uM by Kinome scan method relative to control
# Serine/threonine-protein kinase Nek6 (Homo sapiens), sequence (Q9HC98 whole entry): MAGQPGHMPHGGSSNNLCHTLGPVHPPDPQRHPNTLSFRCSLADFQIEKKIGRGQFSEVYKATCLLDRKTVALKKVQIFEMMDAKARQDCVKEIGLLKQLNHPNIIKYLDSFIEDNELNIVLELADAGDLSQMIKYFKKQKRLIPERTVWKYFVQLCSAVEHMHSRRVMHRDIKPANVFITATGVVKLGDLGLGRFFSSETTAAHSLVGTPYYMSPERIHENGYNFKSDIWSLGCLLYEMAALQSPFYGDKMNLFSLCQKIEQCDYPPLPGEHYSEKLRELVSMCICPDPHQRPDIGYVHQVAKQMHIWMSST
# [20] = target: Dual specificity tyrosine-phosphorylation-regulated kinase 1A (Homo sapiens) (UniProt Q13627); test: Inhibition of DYRK1A (unknown origin) assessed as remaining activity at 1 uM by Kinome scan method relative to control
# [21] = target: Serine/threonine-protein kinase Sgk1 (Homo sapiens) (UniProt O00141); test: Inhibition of SGK (unknown origin) assessed as remaining activity at 1 uM by Kinome scan method relative to control
# Serine/threonine-protein kinase Sgk1 (Homo sapiens), sequence (O00141 whole entry): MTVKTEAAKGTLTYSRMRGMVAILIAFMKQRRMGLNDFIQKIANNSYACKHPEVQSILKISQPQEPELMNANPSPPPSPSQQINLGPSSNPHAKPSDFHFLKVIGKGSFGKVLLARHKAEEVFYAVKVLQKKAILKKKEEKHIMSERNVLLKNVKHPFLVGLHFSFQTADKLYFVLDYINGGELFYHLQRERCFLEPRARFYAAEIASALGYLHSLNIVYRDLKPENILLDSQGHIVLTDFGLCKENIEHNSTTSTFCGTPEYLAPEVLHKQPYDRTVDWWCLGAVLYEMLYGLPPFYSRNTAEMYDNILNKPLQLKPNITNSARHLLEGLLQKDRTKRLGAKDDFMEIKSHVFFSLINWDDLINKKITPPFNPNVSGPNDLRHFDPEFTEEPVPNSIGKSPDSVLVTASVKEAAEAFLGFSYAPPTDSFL
# [22] = system: Epidermal growth factor receptor (Homo sapiens), P00533 [G719C]; test: Inhibition of EGFR G719C mutant (unknown origin) assessed as remaining activity at 1 uM by Kinome scan method relative to control
# [23] = target: Cyclin-dependent kinase 18 (Homo sapiens) (UniProt Q07002); test: Inhibition of PCTK3 (unknown origin) assessed as remaining activity at 1 uM by Kinome scan method relative to control
# [24] = target: Cyclin-dependent kinase 17 (Homo sapiens) (UniProt Q00537); test: Inhibition of PCTK2 (unknown origin) assessed as remaining activity at 1 uM by Kinome scan method relative to control
# Cyclin-dependent kinase 17 (Homo sapiens), sequence (Q00537 whole entry, looked up): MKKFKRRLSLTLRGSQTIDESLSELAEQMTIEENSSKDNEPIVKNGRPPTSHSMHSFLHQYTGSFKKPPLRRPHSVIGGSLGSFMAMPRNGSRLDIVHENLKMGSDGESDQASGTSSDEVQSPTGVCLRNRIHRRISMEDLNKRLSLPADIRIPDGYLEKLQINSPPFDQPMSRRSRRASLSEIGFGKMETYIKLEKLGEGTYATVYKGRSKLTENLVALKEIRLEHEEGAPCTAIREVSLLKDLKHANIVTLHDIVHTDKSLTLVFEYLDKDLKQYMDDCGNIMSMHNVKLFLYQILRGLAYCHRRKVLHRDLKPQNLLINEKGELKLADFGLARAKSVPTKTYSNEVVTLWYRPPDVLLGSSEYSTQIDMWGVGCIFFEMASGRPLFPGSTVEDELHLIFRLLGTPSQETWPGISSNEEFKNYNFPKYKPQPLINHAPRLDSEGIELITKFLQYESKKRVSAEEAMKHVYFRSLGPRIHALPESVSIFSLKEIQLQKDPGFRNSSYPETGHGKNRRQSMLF
# [25] = system: HepG2; test: Induction of apoptosis in human HepG2 cells overexpressing MST2 assessed as viable cells at 3 uM by annexinV staining (Rvb =84.2 %); type: functional; conditions: read-out: Activity
structure (smiles),measurement,setting,value
CN1C(=O)c2sccc2N(C)c2nc(Nc3ccc(S(N)(=O)=O)cc3)ncc21,IC50,[1],38.2 nM
same,inhibition,[2],Active
same,inhibition,[3],Active
same,IC50,[4],1680 nM
same,Kd,[5],610 nM
same,Activity,[6],88%
same,Activity,[7],60%
same,Activity,[8],0.05%
same,Activity,[9],100%
same,Activity,[10],94%
same,Activity,[11],100%
same,Activity,[12],84%
same,Activity,[13],97%
same,IC50,[14],280 nM
same,Activity,[15],100%
same,Activity,[16],96%
same,Activity,[17],49%
same,Activity,[18],100%
same,Activity,[19],97%
same,Activity,[20],81%
same,Activity,[21],96%
same,Activity,[22],78%
same,Activity,[23],100%
same,Activity,[24],86%
same,viability at 3 µM,[25],93.1%
